Screening results from PubChem BioAssay.
KDM4C inh: inhibitors of GASC-1 (KDM4C) histone demethylase, primary screen, biochemical, single concentration HTS. 96,000 compounds, 0.15% hits. Lysine-specific demethylase 4C (Homo sapiens), Q9H3R0. GST-KDM4C 2-372, H3K9me3 peptide, LANCE TR-FRET. inhibition, % at 12.5 µM;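 active = mean replicate inhibition above about 25%, with at least 55% of replicates also reaching it, limit read from the data, passing the limit was not always enough; inconclusive = only one of those two conditions met; inactive = neither condition met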
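System: N-terminal GST-fused human GASC-1 (KDM4C) fragment, residues 2-372 / Amount: 10 nM GST-KDM4C in enzyme reaction / Also added: H3K9me3 peptide with Fe(II)/2OG / Times: 30 min demethylation and 1 h detection at room temperature / Signal: LANCE TR-FRET / Read-out basis: Fall in 671/618 emission ratio as inhibition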
Pf Dd2 inh: P. falciparum Dd2 growth inhibitors, primary screen, SYBR Green fluorescence, single dose replicates | activity change, % at 10 µM | 72 h; active compounds read low | AID 1159554, 2015 | 94,000 compounds, 2.3% hits; in the data active = activity change below about -80%; inconclusive = no clear call, values can overlap the other calls
IDH1 mut inh: inhibitors of IDH1 R132H reductase, primary screen, biochemical, plate reader, single point. 70,000 compounds, 0.18% hits. inhibition, % at 10 µM. diaphorase/resazurin fluorescence, 60 min. Isocitrate dehydrogenase [NADP] cytoplasmic (Homo sapiens), O75874; in the data active = inhibition above about 34%; inconclusive = no clear call, values can overlap the other calls; inactive = below about 11%;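 note: 0% = DMSO and 100% = no enzyme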
Target sequence (O75874 whole entry R132H): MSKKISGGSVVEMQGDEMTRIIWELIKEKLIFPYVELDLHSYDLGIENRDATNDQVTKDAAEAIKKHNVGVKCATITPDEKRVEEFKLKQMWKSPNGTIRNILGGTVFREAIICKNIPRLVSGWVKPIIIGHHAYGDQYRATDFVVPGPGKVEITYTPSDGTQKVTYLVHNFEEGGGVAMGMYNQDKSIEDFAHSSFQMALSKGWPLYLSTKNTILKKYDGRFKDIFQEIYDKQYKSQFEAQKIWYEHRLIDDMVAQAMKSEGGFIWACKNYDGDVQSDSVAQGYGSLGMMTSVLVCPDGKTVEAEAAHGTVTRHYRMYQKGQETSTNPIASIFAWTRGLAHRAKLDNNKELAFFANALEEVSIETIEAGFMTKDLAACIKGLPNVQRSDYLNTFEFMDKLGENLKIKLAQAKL
T cruzi growth-1: T. cruzi intracellular proliferation inhibitors, primary screen, cell-based, beta-gal Tulahuen parasites, NIH3T3 host, luminescence; T. cruzi beta-gal in NIH3T3, GalScreen luminescence, 90 h; inhibition, % at 8.34 µM; 77,000 compounds, 5.9% hits;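 active = mean inhibition above about 93%, with at least 55% of replicates each passing it, limit read from the data, passing the limit was not always enough; inconclusive = only one of those two conditions holds; inactive = neither condition holds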
T cruzi growth-2: T. cruzi intracellular proliferation inhibitors, confirmation, cell-based, NIH3T3 host, beta-gal parasite, luminescence, cherry-pick. shares compounds with T cruzi growth-1. T. cruzi beta-gal in NIH3T3, GalScreen luminescence, 90 h. inhibition, % at 8.35 µM. 5,600 compounds, 72% hits;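 active = mean replicate inhibition above about 95% and at least 55% of replicates individually reaching it, limit read from the data; inconclusive = only one of the two criteria is met; inactive = neither criterion is met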
T cruzi growth-3: inhibitors of intracellular T. cruzi replication, confirmation, NIH3T3 host cells, beta-gal parasites, cherry-pick, set 2 | T. cruzi beta-gal in NIH3T3, GalScreen luminescence, 90 h | 5,600 compounds, 21% hits | shares compounds with T cruzi growth-1 | AID 651740, 2012 | inhibition, % at 2.09 µM;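 active = mean inhibition above about 95%, with at least 55% of replicates also reaching it, limit read from the data; inconclusive = meets just one of the two conditions; inactive = meets neither condition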;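 note: plate controls were neutral control median for no effect and positive control median for full effect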
3T3 cytotox: cytotoxicity in mouse NIH/3T3 fibroblasts, confirmation, cytotoxicity control for T. cruzi proliferation inhibitor project, cell-based, cherry-pick, single point. shares compounds with T cruzi growth-1. NIH/3T3 viability, CellTiter-Glo ATP luminescence, 90 h. cytotoxicity (signal decrease), % at 8.35 µM. 5,600 compounds, 14% hits;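 active = mean signal decrease across replicates above about 35% based on untreated-well scatter, with enough replicates individually passing, limit read from the data; inconclusive = no rule stated though some were filed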;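 note: 0% = median of neutral control wells and 100% = median of positive control wells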
3T3 cytotox 2: NIH/3T3 fibroblast cytotoxicity, confirmation, cytotoxicity control, cell-based, cherry-pick, single point, set 2; shares compounds with T cruzi growth-1; NIH/3T3 viability, CellTiter-Glo ATP luminescence, 90 h; inhibition, % at 24.9 µM; 5,600 compounds, 56% hits;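 active = mean loss of cell viability signal at or above a set limit, and enough replicates individually reaching it; inconclusive = meets only the mean limit or only the replicate share; inactive = meets neither condition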;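 note: 0% = median of neutral control wells and 100% = median of positive control wells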
Numbers without * were called inactive; ? = inconclusive; . = no result given. Most compounds without a hit are left out; they make up all but 5.9% or so of the library.

SMILES	KDM4C inh	Pf Dd2 inh	IDH1 mut inh	T cruzi growth-1	T cruzi growth-2	T cruzi growth-3	3T3 cytotox	3T3 cytotox 2
Cc1ccc(-c2ccc([C@H]3[C@@H](CO)N4CCCCN(C(=O)Nc5ccccc5)C[C@@H]34)cc2)cc1	-1.9	28.6	.	118.1*	106.2*	85.8	9.9	77.7*
O=[N+]([O-])c1ccc(NC(=S)NCCCn2ccnc2)cc1	.	.	14.1	.	.	.	.	.
COc1ccccc1-c1ccc([C@@H]2[C@@H](C#N)N(C(=O)NC(C)C)[C@@H]2CO)cc1	-0.9	-9.2	0.0	99.3*	95.9*	36.7	5.7	38.2*
C[C@@H]1CN([C@H](C)CO)C(=O)c2cc(N(C)C)ccc2O[C@@H]1CN(C)Cc1ccc(C(=O)Nc2ccccc2N)cc1	.	-69.6	.	103.1*	89.8	81.3	73.9*	93.6*
CCOC(=O)Nc1ccc2c(c1)N(C(=O)CN1CCOCC1)c1ccccc1CC2	.	.	0.2	.	.	.	.	.
COc1ccc(NC(=O)Nc2ccc3c(c2)C(=O)N([C@@H](C)CO)C[C@H](C)[C@H](CN(C)Cc2ccc(C(F)(F)F)cc2)OCCCC[C@@H](C)O3)cc1	2.6	-29.6	0.0	96.0*	104.8*	101.9*	15.8	6.5
O=C(C[C@H]1CC[C@@H]2[C@H](COC[C@@H](O)CN2C(=O)Nc2ccc(Cl)cc2)O1)NCCc1ccncc1	-1.5	6.9	.	106.0*	95.8*	84.5	-5.2	-11.5
C[C@@H]1CCCCO[C@H](CN(C)C(=O)Nc2ccccc2)[C@H](C)CN([C@@H](C)CO)C(=O)c2cc(NS(=O)(=O)c3ccc(Cl)cc3)ccc2O1	0.9	-73.9	1.1	?	101.2*	76.5	-1.8	-3.6
C[C@@H]1CN([C@@H](C)CO)S(=O)(=O)c2ccc(Br)cc2O[C@H]1CN(C)Cc1ccncc1	.	-40.8	.	100.8*	102.1*	98.6*	25.0	13.9
O=C(Nc1ccc(Cl)cc1)N[C@@H]1CC[C@H](CCn2cc(-c3ccccc3F)nn2)O[C@H]1CO	-0.5	-48.0	0.1	24.9	.	.	.	.
COc1cccc(S(=O)(=O)N(C)C[C@@H]2OCc3ccccc3-c3ccccc3C(=O)N([C@@H](C)CO)C[C@@H]2C)c1	0.0	-66.5	.	105.0*	30.3	-1.4	-4.3	8.1
COc1cccc(S(=O)(=O)Nc2ccc3c(c2)[C@@H]2C[C@H](CC(=O)O)O[C@@H](CO)[C@@H]2O3)c1	-1.4	-14.2	-0.2	16.2	.	.	.	.
C[C@@H]1CCCCO[C@H](CN(C)S(=O)(=O)c2ccc(Cl)cc2)[C@H](C)CN([C@H](C)CO)C(=O)c2cc(NS(=O)(=O)c3ccc(Cl)cc3)ccc2O1	0.7	-65.9	2.3	107.8*	101.1*	116.2*	9.8	-14.6
COc1ccc(CN(C)C[C@@H]2Oc3ccc(NS(=O)(=O)c4ccc(OC)cc4)cc3CC(=O)N([C@H](C)CO)C[C@H]2C)cc1	-0.5	-7.9	-1.9	104.5*	103.4*	80.7	5.7	20.5
